One block for each compound: values may come before it. Active and inactive are the calls of the source. The rule behind the calls is not given here.
Key:
[1] = tested on: DLD-1; assay: Antitumor activity against human DLD1 cells by trypan blue exclusion assay; format: functional, cell-based
Summary of the method: (§1)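 Tumour cells were grown in DMEM or RPMI with 10% fetal bovine serum and 1 unit/mL penicillin-streptomycin. They were seeded in six-well dishes at 1.0 × 10⁵ cells/mL/well, and compound was added 24 h later over a range of concentrations. After 96 h of exposure, viable cells in duplicate wells were counted by trypan blue exclusion.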

[2] = Antitumor activity against human H157 cells by trypan blue exclusion assay; format: functional, cell-based; details: NCI-H157; summary of the method: as §1
[3] = tested on: BT-20; assay: Antitumor activity against human BT20 cells by trypan blue exclusion assay; format: functional, cell-based; summary of the method: as §1
[4] = tested on: DU-145; assay: Antitumor activity against AR-negative human DU145 cells by trypan blue exclusion assay; format: functional, cell-based; summary of the method: as §1
[5] = Antitumor activity against human U87 cells by trypan blue exclusion assay; format: functional, cell-based, U-87MG ATCC; details: U-87 MG; summary of the method: as §1
[6] = tested on: BT-20; assay: Growth inhibition of human BT20 after 3 weeks by soft agar colony formation assay; format: functional, cell-based
Summary of the method: (§2)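 Noble agar: 0.8% bottom layer; cells (1.0 × 10⁵ for MIA-PaCa-2) in medium with compound at various concentrations, mixed into 0.4% top agar. Each concentration in triplicate; 3 weeks at 37 °C, 5% CO₂. Stained with 0.05% nitroblue tetrazolium for 48 h and colonies photographed.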

[7] = tested on: MCF7; assay: Antitumor activity against ER-positive human MCF7 cells by trypan blue exclusion assay; format: functional, cell-based; summary of the method: as §1
[8] = Antitumor activity against human RF1 cells by trypan blue exclusion assay; format: functional, cell-based; summary of the method: as §1
[9] = tested on: SK-OV-3; assay: Antitumor activity against human SKOV3 cells by trypan blue exclusion assay; format: functional, cell-based; summary of the method: as §1
[10] = tested on: SK-MEL-28; assay: Antitumor activity against human SK-MEL-28 cells by trypan blue exclusion assay; format: functional, cell-based; summary of the method: as §1
[11] = Antitumor activity against human multidrug-resistant MES-SA/DX5 cells by trypan blue exclusion assay; format: functional, cell-based; summary of the method: as §1
[12] = tested on: MIA PaCa-2; assay: Antitumor activity against human MiaPaCa2 cells by trypan blue exclusion assay; format: functional, cell-based; summary of the method: as §1
[13] = tested on: MOLT-4; assay: Antitumor activity against human MOLT4 cells by trypan blue exclusion assay; format: functional, cell-based; summary of the method: as §1
[14] = tested on: Raji; assay: Antitumor activity against human Raji cells by trypan blue exclusion assay; format: functional, cell-based; summary of the method: as §1
[15] = Antitumor activity against human H187 cells by trypan blue exclusion assay; format: functional, cell-based; details: NCI-H187; summary of the method: as §1
[16] = Antitumor activity against human N417 cells by trypan blue exclusion assay; format: functional, cell-based; summary of the method: as §1
[17] = tested on: PC-3; assay: Antitumor activity against […] human PC3 cells by trypan blue exclusion assay; format: functional, cell-based; summary of the method: as §1
[18] = Antitumor activity against human multidrug-resistant 2008/17/4 cells by trypan blue exclusion assay; format: functional; summary of the method: as §1
[19] = tested on: HUVEC; assay: Cell cycle arrest in HUVEC cells by accumulation at G1 phase by FACS analysis; format: functional, cell-based; details: Homo sapiens
Summary of the method: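 HUVEC were exposed to 20 nM compound in medium with 10% fetal bovine serum. At 24 h intervals, cells were fixed, stained with propidium iodide and analysed for DNA content by flow cytometry.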

[20] = tested on: MIA PaCa-2; assay: Growth inhibition of human MiaPaCa2 cells after 3 weeks by soft agar colony formation assay; format: functional, cell-based; summary of the method: as §2
[21] = Antitumor activity against human MES-SA cells by trypan blue exclusion assay; format: functional, cell-based; summary of the method: as §1
[22] = tested on: Daudi; assay: Antitumor activity against human Daudi cells by trypan blue exclusion assay; format: functional, cell-based; summary of the method: as §1
[23] = tested on: HCT-15; assay: Antitumor activity against human HCT15 cells by trypan blue exclusion assay; format: functional, cell-based; summary of the method: as §1
[24] = tested on: CCRF-CEM; assay: (§3) Antitumor activity against human CEM cells by trypan blue exclusion assay; format: functional, cell-based; summary of the method: as §1
[25] = tested on: A549; assay: Antitumor activity against human A549 cells by trypan blue exclusion assay; format: functional, cell-based; summary of the method: as §1
[26] = tested on: HCT-116; assay: Antitumor activity against human HCT116 cells by trypan blue exclusion assay; format: functional, cell-based; summary of the method: as §1
[27] = tested on: T47D; assay: Antitumor activity against ER-positive human T47D cells by trypan blue exclusion assay; format: functional, cell-based; summary of the method: as §1
[28] = tested on: 2008; assay: Antitumor activity against human 2008 cells by trypan blue exclusion assay; format: functional, cell-based; summary of the method: as §1
[29] = tested on: CCRF-CEM; assay: as §3; format: functional, cell-based; summary of the method: as §1; remark: listed apart in the source
[30] = tested on: AGS; assay: Antitumor activity against human AGS cells by trypan blue exclusion assay; format: functional, cell-based; summary of the method: as §1
[31] = Antitumor activity against human RF48 cells by trypan blue exclusion assay; format: functional, cell-based; summary of the method: as §1
[32] = tested on: CEM/C2; assay: Antitumor activity against human multidrug-resistant CEM/C2 cells by trypan blue exclusion assay; format: functional, cell-based; summary of the method: as §1
[33] = tested on: OVCAR-3; assay: Antitumor activity against human OVCAR-3 cells by trypan blue exclusion assay; format: functional, cell-based; summary of the method: as §1
[34] = tested on: DU-145; assay: Growth inhibition of human DU145 after 3 weeks by soft agar colony formation assay; format: functional, cell-based; summary of the method: as §2
[35] = Antitumor activity against human Namalwa cells by trypan blue exclusion assay; format: functional, cell-based; details: NAMALVA; summary of the method: as §1
[36] = tested on: K562; assay: Antitumor activity against human K562 cells by trypan blue exclusion assay; format: functional, cell-based; summary of the method: as §1
[37] = tested on: COLO 205; assay: Antitumor activity against human COLO205 cells by trypan blue exclusion assay; format: functional, cell-based; summary of the method: as §1
[38] = tested on: SW480; assay: Antitumor activity against human SW480 cells by trypan blue exclusion assay; format: functional, cell-based; summary of the method: as §1
[39] = tested on: BT-20; assay: Antitumor activity against ER-negative human BT20 xenografted athymic NCR-nu/nu mouse at 25 mg/kg, ip for every 4 days after 22 days; details: route intraperitoneal
[40] = tested on: BT-20; assay: Antitumor activity against ER-negative human BT20 xenografted athymic NCR-nu/nu mouse at 50 mg/kg, ip every 2 days after 22 days; details: route intraperitoneal
[41] = tested on: BT-20; assay: Antitumor activity against human BT20 xenografted athymic NCR-nu/nu mouse at 50 mg/kg, ip after 22 days

- IC50 [1]: 2000 nM
- IC50 [3]: 1500 nM
- IC50 [4]: 1250 nM
SMILES: COc1ccc(CS(=O)(=O)/C=C/c2ccc(F)cc2)cc1
- IC50 [2]: 2500 nM

- IC50 [1]: > 20000 nM
- IC50 [3]: > 20000 nM
- IC50 [4]: > 20000 nM
SMILES: COc1ccc(CS(=O)(=O)/C=C/c2c(C)cccc2C)cc1
- IC50 [2]: > 20000 nM

- IC50 [1]: 15000 nM
- IC50 [3]: 15000 nM
- IC50 [4]: 12500 nM
SMILES: COc1cc(OC)c(/C=C/S(=O)(=O)Cc2ccc(OC)c(OC)c2OC)c(OC)c1
- IC50 [2]: 15000 nM

- IC50 [1]: 20000 nM
- IC50 [3]: 12500 nM
- IC50 [4]: 7500 nM
SMILES: COc1cc(OC)c(/C=C/S(=O)(=O)Cc2ccc(C#N)cc2)c(OC)c1
- IC50 [2]: 15000 nM

- IC50 [1]: > 20000 nM
- IC50 [3]: > 20000 nM
- IC50 [4]: > 20000 nM
SMILES: COc1ccc(CS(=O)(=O)/C=C/c2cc(OC)ccc2OC)cc1
- IC50 [2]: > 20000 nM

- IC50 [1]: > 20000 nM
- IC50 [3]: > 20000 nM
- IC50 [4]: > 20000 nM
SMILES: COc1ccc(CS(=O)(=O)/C=C/c2cc(OC)c(OC)c(OC)c2)cc1
- IC50 [2]: > 20000 nM

- IC50 [1]: 700 nM
- IC50 [3]: 400 nM
- IC50 [4]: 250 nM
SMILES: COc1ccc(CS(=O)(=O)/C=C/c2c(OC)cccc2OC)cc1
- IC50 [2]: 700 nM

- IC50 [1]: > 20000 nM
- IC50 [3]: > 20000 nM
- IC50 [4]: > 20000 nM
SMILES: COc1ccc(CS(=O)(=O)/C=C/c2c(OC)cc(O)cc2OC)cc1
- IC50 [2]: > 20000 nM

- IC50 [1]: > 20000 nM
- IC50 [3]: > 20000 nM
- IC50 [4]: > 20000 nM
SMILES: COc1ccc(CS(=O)(=O)/C=C/c2ccc(OC)c(OC)c2)cc1
- IC50 [2]: > 20000 nM

- IC50 [1]: 750 nM
- IC50 [3]: 750 nM
- IC50 [4]: 500 nM
SMILES: COc1ccc(CS(=O)(=O)/C=C/c2c(OC)cc(F)cc2OC)cc1
- IC50 [2]: 500 nM

- IC50 [1]: > 20000 nM
- IC50 [3]: > 20000 nM
- IC50 [4]: > 20000 nM
SMILES: COc1ccc(CS(=O)(=O)/C=C/c2cc(OC)cc(OC)c2)cc1
- IC50 [2]: > 20000 nM

- IC50 [1]: > 20000 nM
- IC50 [3]: > 20000 nM
- IC50 [4]: > 20000 nM
SMILES: COc1ccc(CS(=O)(=O)/C=C/c2ccc(N)cc2)cc1
- IC50 [2]: > 20000 nM

- IC50 [1]: > 20000 nM
- IC50 [3]: > 20000 nM
- IC50 [4]: > 20000 nM
SMILES: COc1cc(OC)c(/C=C/S(=O)(=O)Cc2cc(OC)c(OC)c(OC)c2)c(OC)c1
- IC50 [2]: > 20000 nM

- IC50 [1]: > 20000 nM
- IC50 [3]: > 20000 nM
- IC50 [4]: > 20000 nM
SMILES: COc1ccc(CS(=O)(=O)/C=C/c2ccc(OC)c(OC)c2OC)cc1
- IC50 [2]: > 20000 nM

- IC50 [1]: 3 nM
- IC50 [7]: 4 nM
- IC50 [9]: 6 nM
- IC50 [10]: 7 nM
- IC50 [12]: 4 nM
- IC50 [13]: 5 nM
- IC50 [14]: 4 nM
- IC50 [17]: 8 nM
- IC50 [22]: 7 nM
- IC50 [23]: 8 nM
- IC50 [24]: 9 nM
- IC50 [3]: 10 nM
- IC50 [25]: 10 nM
- IC50 [26]: 9 nM
- IC50 [27]: 6 nM
- IC50 [29]: 10 nM
- IC50 [30]: 7 nM
- IC50 [4]: 3 nM
- IC50 [33]: 6 nM
- IC50 [36]: 4 nM
- IC50 [37]: 9 nM
- IC50 [38]: 7 nM
SMILES: COc1cc(OC)c(/C=C/S(=O)(=O)Cc2ccc(OC)c(O)c2)c(OC)c1
- IC50 [5]: 7 nM
- Activity [6]: Dose-dependent effect
- IC50 [8]: 6 nM
- IC50 [11]: 5 nM
- IC50 [15]: 7 nM
- IC50 [16]: 5 nM
- IC50 [18]: 4 nM
- Activity [19]: Active
- Activity [20]: Dose-dependent effect
- IC50 [2]: 4 nM
- IC50 [21]: 6 nM
- IC50 [28]: 5 nM
- IC50 [31]: 5 nM
- IC50 [32]: 10 nM
- Activity [34]: Dose-dependent effect
- IC50 [35]: 6 nM

- IC50 [1]: 40 nM
- IC50 [7]: 3 nM
- IC50 [10]: 40 nM
- IC50 [12]: 8 nM
- IC50 [13]: 9 nM
- IC50 [14]: 9 nM
- IC50 [17]: 30 nM
- IC50 [22]: 8 nM
- IC50 [23]: 20 nM
- IC50 [24]: 30 nM
- IC50 [3]: 20 nM
- IC50 [25]: 20 nM
- IC50 [27]: 25 nM
- IC50 [29]: 30 nM
- IC50 [30]: 20 nM
- IC50 [4]: 25 nM
- IC50 [33]: 8 nM
- IC50 [37]: 15 nM
SMILES: COc1ccc(CS(=O)(=O)/C=C/c2c(OC)cc(OC)cc2OC)cc1
- IC50 [5]: 40 nM
- IC50 [8]: 8 nM
- Activity [39]: 74 mm3
- IC50 [11]: 10 nM
- IC50 [15]: 15 nM
- IC50 [16]: 8 nM
- Activity [19]: Active
- IC50 [2]: 30 nM
- IC50 [21]: 10 nM
- Activity [40]: 67.5 mm3
- IC50 [31]: 10 nM
- Activity [41]: Active
- IC50 [32]: 10 nM
- IC50 [35]: 15 nM

- IC50 [1]: 15000 nM
- IC50 [3]: 15000 nM
- IC50 [4]: 10000 nM
SMILES: COc1ccc(CS(=O)(=O)/C=C/c2ccc(F)cc2OC)cc1
- IC50 [2]: 20000 nM

Reference: ChEMBL document CHEMBL1140709, “Design, synthesis, and biological evaluation of (E)-styrylbenzylsulfones as novel anticancer agents” (J Med Chem, 2008)
